# Data reported in the RNAGym collection of RNA variant scans (doi:10.1002/anie.201605470).
# B1: Osa-1-4 twister ribozyme (parent)
# chain: CCGCCUAACACUGCCAAUGCCGGUCCCAAGCCCGGAUAAAAGUGGAGGGGGCGG
# Variants of: B1
# Test: self-cleavage, relative activity (ratio to wild type); higher = more cleavage; co-transcriptional
# Summary of the method: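 Values are relative activity: the fraction cleaved, normalised to wild type. A doped DNA template for a 54-nucleotide twister ribozyme from Oryza sativa had 97 % wild-type base and 1 % of each other base at the 48 positions downstream of the cleavage site. The RNA was transcribed in vitro for 2 h at 37 °C so that it could cleave itself co-transcriptionally, then sequenced deeply, with cleavage status scored from the presence or absence of upstream sequence in reads.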
row,Variant,self-cleavage
1,CCGCCUAACACUGCCAAUGCCGGUCCCAAGCCCGUAGAAAAGUGGAGGGGGCGG [G35U U37G],0.89
2,CCGCCUAACACUGCCAAUGCCGGUCCCAAGCCCGUACAAAAGUGGAGGGGGCGG [G35U U37C],0.94
3,CCGCCUAACACUGCCAAUGCCGGUCCCAAGCCCGUAAAAAAGUGGAGGGGGCGG [G35U U37A],0.92
4,CCGCCUAACACUGCCAAUGCCGGGCCCAAGCCCGUAUAAAAGUGGAGGGGGCGG [G35U U24G],0.03
5,CCGCCUAACACUGCCAAUGCCGGACCCAAGCCCGUAUAAAAGUGGAGGGGGCGG [G35U U24A],0.2
6,CCGCCUAACACUGCCAAUGCCGGCCCCAAGCCCGUAUAAAAGUGGAGGGGGCGG [G35U U24C],0.08
7,CCGCCUAACACUGCCAAUGCCGGUCCCAAGCCCGCAUAAAAGUGGAGGGGGCGU [G35C G54U],0.36
8,CCGCCUAACACUGCCAAUGCCGGUCCCAAGCCCGCAUAAAAGUGGAGGGGGCGA [G35C G54A],0.2
9,CCGCCUAACACUGCCAAUGCCGGUCCCAAGCCCGCAUAAAAGUGGAGGGGGCGC [G35C G54C],0.13
10,CCGCCUAACACUGCCAAUGCCGGUCCCAAGCCCGUAUAAAAGUGGAGGGGGCGU [G35U G54U],0.8
11,CCGCCUAACACUGCCAAUGCCGGUCCCAAGCCCGUAUAAAAGUGGAGGGGGCGC [G35U G54C],0.77
12,CCGCCUAACACUGCCAAUGCCGGUCCCAAGCCCGUAUAAAAGUGGAGGGGGCGA [G35U G54A],0.8
13,CCGCCUAACACUGCCAAUGCCGGGCCCAAGCCCGCAUAAAAGUGGAGGGGGCGG [G35C U24G],0.01
14,CCGCCUAACACUGCCAAUGCCGGCCCCAAGCCCGCAUAAAAGUGGAGGGGGCGG [G35C U24C],0.05
15,CCGCCUAACACUGCCAAUGCCGGACCCAAGCCCGCAUAAAAGUGGAGGGGGCGG [G35C U24A],0.06
16,CCGCCUAACACGGCCAAUGCCGGUCCCAAGCCCGUAUAAAAGUGGAGGGGGCGG [G35U U12G],0.08
17,CCGCCUAACACCGCCAAUGCCGGUCCCAAGCCCGUAUAAAAGUGGAGGGGGCGG [G35U U12C],0.37
18,CCGCCUAACACAGCCAAUGCCGGUCCCAAGCCCGUAUAAAAGUGGAGGGGGCGG [G35U U12A],0.47
19,CCGCCUAACACGGCCAAUGCCGGUCCCAAGCCCGCAUAAAAGUGGAGGGGGCGG [G35C U12G],0.07
20,CCGCCUAACACAGCCAAUGCCGGUCCCAAGCCCGCAUAAAAGUGGAGGGGGCGG [G35C U12A],0.08
21,CCGCCUAACACCGCCAAUGCCGGUCCCAAGCCCGCAUAAAAGUGGAGGGGGCGG [G35C U12C],0.09
22,CCGCCUAACACUGCCAAUGCCGGUCCCAAGCCCGUAUAAAAGUGGAGGGGUCGG [G35U G51U],0.15
23,CCGCCUAACACUGCCAAUGCCGGUCCCAAGCCCGUAUAAAAGUGGAGGGGACGG [G35U G51A],0.25
24,CCGCCUAACACUGCCAAUGCCGGUCCCAAGCCCGUAUAAAAGUGGAGGGGCCGG [G35U G51C],0.06

row,Variant,self-cleavage
1,CCGCCUAACACUGCCAAUGCCGGUCCCAAGCCCGUAUAAAAGUGGAGGGGGCCG [G35U G53C],0.07
2,CCGCCUAACACUGCCAAUGCCGGUCCCAAGCCCGUAUAAAAGUGGAGGGGGCUG [G35U G53U],0.17
3,CCGCCUAACACUGCCAAUGCCGGUCCCAAGCCCGUAUAAAAGUGGAGGGGGCAG [G35U G53A],0.62
4,CCGCCUAACACUGCCAAUGCCGGUCCCAAGCCCGCAUAAAAGUGGAGGCGGCGG [G35C G49C],0.05
5,CCGCCUAACACUGCCAAUGCCGGUCCCAAGCCCGCAUAAAAGUGGAGGAGGCGG [G35C G49A],0.05
6,CCGCCUAACACUGCCAAUGCCGGUCCCAAGCCCGCAUAAAAGUGGAGGUGGCGG [G35C G49U],0.05
7,CCGCCUAACACUGCCAAUGCCGGUCCCAAGCCCGCAUAAAAGCGGAGGGGGCGG [G35C U43C],0.09
8,CCGCCUAACACUGCCAAUGCCGGUCCCAAGCCCGCAUAAAAGGGGAGGGGGCGG [G35C U43G],0.1
9,CCGCCUAACACUGCCAAUGCCGGUCCCAAGCCCGCAUAAAAGAGGAGGGGGCGG [G35C U43A],0.14
10,CCGCCUAACACUGCCAAUGCCGGUCCCAAGCCCGCAUAAAAGUCGAGGGGGCGG [G35C G44C],0.45
11,CCGCCUAACACUGCCAAUGCCGGUCCCAAGCCCGCAUAAAAGUUGAGGGGGCGG [G35C G44U],0.26
12,CCGCCUAACACUGCCAAUGCCGGUCCCAAGCCCGUAUAAAAGUCGAGGGGGCGG [G35U G44C],0.74
13,CCGCCUAACACUGCCAAUGCCGGUCCCAAGCCCGUAUAAAAGUUGAGGGGGCGG [G35U G44U],0.74
14,CCGCCUAACACUGCCAAUGCCGGUCCCAAGCCCGUAUAAAAGUAGAGGGGGCGG [G35U G44A],0.88
15,CCGCCUCACACUGCCAAUGCCGGUCCCAAGCCCGGCUAAAAGUGGAGGGGGCGG [A36C A7C],0.05
16,CCGCCUUACACUGCCAAUGCCGGUCCCAAGCCCGGCUAAAAGUGGAGGGGGCGG [A36C A7U],0.05
17,CCGCCUGACACUGCCAAUGCCGGUCCCAAGCCCGGCUAAAAGUGGAGGGGGCGG [A36C A7G],0.11
18,CCGCCUAACACUGCCAAUGCCGGUCCCAAGCCCGUAUAAAAGUGGAGGGUGCGG [G35U G50U],0.92
19,CCGCCUAACACUGCCAAUGCCGGUCCCAAGCCCGUAUAAAAGUGGAGGGAGCGG [G35U G50A],0.35
20,CCGCCUAACACUGCCAAUGCCGGUCCCAAGCCCGUAUAAAAGUGGAGGGCGCGG [G35U G50C],0.79
21,CCGCCUAACACUGCCAAUGCCGGUCCCAAGCCCGCAUAAAAGUGGAGGGGUCGG [G35C G51U],0.06
22,CCGCCUAACACUGCCAAUGCCGGUCCCAAGCCCGCAUAAAAGUGGAGGGGACGG [G35C G51A],0.09
23,CCGCCUAACACUGCCAAUGCCGGUCCCAAGCCCGCAUAAAAGUGGAGGGGCCGG [G35C G51C],0.05
24,CCGCCUAACACUGCCAAAGCCGGUCCCAAGCCCGUAUAAAAGUGGAGGGGGCGG [G35U U18A],0.8
